This passage reports Ki results from ChEMBL document CHEMBL1132220 (J Med Chem, 1999).

Bridge positions count the residues as written; N and C are the ends. Square brackets hold non-standard residues; d marks the D form. Peptide text beside a SMILES is read from it. Phe(4-Cl) = N[C@@H](Cc1ccc(Cl)cc1)C(=O)O; dPhe(4-F) = N[C@H](Cc1ccc(F)cc1)C(=O)O; 2Nal = N[C@@H](Cc1ccc2ccccc2c1)C(=O)O; Bta = N[C@@H](Cc1csc2ccccc12)C(=O)O; 3Pal = N[C@@H](Cc1cccnc1)C(=O)O; Tle = CC(C)(C)[C@H](N)C(=O)O; Nle = CCCC[C@H](N)C(=O)O

Assay [1] has as its target Somatostatin receptor type 4 (Homo sapiens, UniProt P31391). Description: The compound was tested for binding affinity against human Somatostatin receptor type 4. In outline: (§1)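 CHO-K1 cells stably transfected (calcium phosphate) with cloned human sst3 or sst4. Membranes made in ice-cold 50 mM Tris-HCl, resuspended in 10 mM Tris-HCl, then incubated 30 min at 37 °C with 0.05 nM [125I]Tyr11-SRIF in HEPES pH 7.4 with BSA, MgCl2 and protease inhibitors. Filtered on GF/C; nonspecific binding with 1.0 µM SRIF. Mean ± SEM, or one experiment.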

Assay [2] addresses Somatostatin receptor type 3 (Homo sapiens, UniProt P32745). Description: The compound was tested for binding affinity against human Somatostatin receptor type 3. The method, boiled down:
as §1

Assay [3] concerns the target Somatostatin receptor type 5 (Homo sapiens, UniProt P35346). As to the kind of experiment: The compound was tested for binding affinity against human Somatostatin receptor type 5. In outline: (§2)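 Membranes from CHO-K1 cells transfected with the cloned human receptor. Terminated by filtration on PEI-soaked GF/C filters. Nonspecific binding defined with 1.0 μM SRIF. Mean ± SEM; single values are from one experiment.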

In assay [4] the target is Somatostatin receptor type 2 (Homo sapiens, UniProt P30874). Description: The compound was tested for binding affinity against human Somatostatin receptor type 2. In outline:
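Membranes from CHO-K1 cells transfected with the cloned human sst2. Incubated 30 min at 37 °C with 0.05 nM [125I]MK-678 in HEPES pH 7.4 with BSA, MgCl2, Trasylol, bacitracin and PMSF. Filtration on PEI-soaked GF/C filters. Nonspecific binding defined with 1.0 μM SRIF. Mean ± SEM; single values are from one experiment.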

For assay [5], the target named is Somatostatin receptor type 1 (Homo sapiens, UniProt P30872). Description: The compound was tested for binding affinity against human Somatostatin receptor type 1. The method, boiled down: as §2
Chain of Somatostatin receptor type 1 (P30872 whole entry): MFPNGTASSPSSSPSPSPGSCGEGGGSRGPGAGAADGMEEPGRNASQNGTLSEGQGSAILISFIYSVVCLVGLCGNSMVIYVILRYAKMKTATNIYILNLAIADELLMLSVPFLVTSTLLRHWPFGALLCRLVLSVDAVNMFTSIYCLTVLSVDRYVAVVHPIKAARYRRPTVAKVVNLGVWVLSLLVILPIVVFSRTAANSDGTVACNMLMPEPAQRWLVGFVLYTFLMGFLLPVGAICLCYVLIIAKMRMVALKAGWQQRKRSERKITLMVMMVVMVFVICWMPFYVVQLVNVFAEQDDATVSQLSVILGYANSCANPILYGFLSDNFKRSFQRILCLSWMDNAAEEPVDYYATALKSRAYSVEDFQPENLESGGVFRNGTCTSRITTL

In general, Ki refers to a measure of affinity in units of concentration, obtained from inhibition or displacement.

Chain of Somatostatin receptor type 2 (P30874 whole entry): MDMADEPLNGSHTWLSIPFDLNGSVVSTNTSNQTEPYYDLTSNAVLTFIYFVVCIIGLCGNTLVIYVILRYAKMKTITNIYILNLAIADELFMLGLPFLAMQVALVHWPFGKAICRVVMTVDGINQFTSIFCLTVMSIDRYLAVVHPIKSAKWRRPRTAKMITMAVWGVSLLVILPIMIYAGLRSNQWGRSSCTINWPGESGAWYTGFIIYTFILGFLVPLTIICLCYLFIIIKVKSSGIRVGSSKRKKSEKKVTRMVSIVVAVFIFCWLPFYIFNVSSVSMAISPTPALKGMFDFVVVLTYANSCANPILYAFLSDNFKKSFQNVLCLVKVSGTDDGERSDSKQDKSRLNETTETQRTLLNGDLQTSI
Chain of Somatostatin receptor type 5 (P35346 whole entry): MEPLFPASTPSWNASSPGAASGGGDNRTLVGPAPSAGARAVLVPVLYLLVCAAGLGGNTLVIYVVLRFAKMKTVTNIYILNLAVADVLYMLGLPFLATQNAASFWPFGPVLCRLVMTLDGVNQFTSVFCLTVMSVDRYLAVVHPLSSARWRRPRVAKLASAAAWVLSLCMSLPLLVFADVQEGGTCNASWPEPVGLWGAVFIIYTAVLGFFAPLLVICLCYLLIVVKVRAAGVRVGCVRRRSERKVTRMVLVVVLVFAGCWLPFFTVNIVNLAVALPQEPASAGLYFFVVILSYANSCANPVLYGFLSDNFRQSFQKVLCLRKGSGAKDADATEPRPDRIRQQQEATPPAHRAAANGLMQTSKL
Chain of Somatostatin receptor type 4 (P31391 whole entry): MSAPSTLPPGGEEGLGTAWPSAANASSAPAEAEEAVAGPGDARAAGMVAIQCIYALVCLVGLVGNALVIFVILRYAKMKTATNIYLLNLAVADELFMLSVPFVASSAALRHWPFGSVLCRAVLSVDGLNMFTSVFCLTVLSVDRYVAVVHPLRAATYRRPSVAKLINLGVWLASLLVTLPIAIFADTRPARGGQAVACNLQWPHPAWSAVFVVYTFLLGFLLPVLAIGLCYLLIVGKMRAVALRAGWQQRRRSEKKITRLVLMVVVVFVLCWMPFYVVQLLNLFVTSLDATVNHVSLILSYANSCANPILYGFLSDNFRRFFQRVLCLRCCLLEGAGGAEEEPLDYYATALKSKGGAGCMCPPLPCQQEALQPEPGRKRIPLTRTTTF
Chain of Somatostatin receptor type 3 (P32745 whole entry): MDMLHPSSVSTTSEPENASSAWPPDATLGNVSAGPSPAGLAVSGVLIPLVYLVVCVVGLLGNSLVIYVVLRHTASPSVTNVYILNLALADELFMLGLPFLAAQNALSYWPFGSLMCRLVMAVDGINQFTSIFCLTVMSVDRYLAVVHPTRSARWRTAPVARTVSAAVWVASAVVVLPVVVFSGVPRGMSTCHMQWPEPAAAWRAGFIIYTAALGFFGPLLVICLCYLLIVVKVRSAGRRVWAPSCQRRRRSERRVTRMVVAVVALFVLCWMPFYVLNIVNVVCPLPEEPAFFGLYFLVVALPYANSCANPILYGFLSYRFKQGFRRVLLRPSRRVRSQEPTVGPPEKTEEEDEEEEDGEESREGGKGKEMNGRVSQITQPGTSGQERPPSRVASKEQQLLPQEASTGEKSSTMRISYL

Turning to `CC(C)[C@H]1NC(=O)[C@H](CCCCN)NC(=O)[C@@H](Cc2c[nH]c3ccccc23)NC(=O)[C@H](Cc2c[nH]cn2)NC(=O)C(NC(=O)[C@@H](N)Cc2c(F)c(F)c(F)c(F)c2F)CSSCC(C(=O)N[C@@H](Cc2c(F)c(F)c(F)c(F)c2F)C(N)=O)NC1=O` (stereo in doubt), the Ki in assay [1] was over 1 µM; in assay [2] it was 0.124 µM; in assay [3], 0.926 µM; in assay [4], 0.637 µM; in assay [5] it was 0.069 µM.

Consider `CC(C)[C@@H]1NC(=O)[C@H](CCCCN)NC(=O)[C@@H](Cc2c[nH]c3ccccc23)NC(=O)[C@H](Cc2ccc(O)c(I)c2)NC(=O)C(NC(=O)[C@@H](N)Cc2ccc3ccccc3c2)CSSCC(C(=O)N[C@@H](Cc2ccc3ccccc3c2)C(N)=O)NC1=O` (stereo in doubt), for which the Ki in assay [1] is over 1 µM; in assay [2], 0.482 µM; in assay [3] it was 0.468 µM; in assay [4], 0.194 µM; in assay [5], over 1 µM.

As for `CC(C)(C)[C@@H]1NC(=O)[C@H](CCCCN)NC(=O)[C@@H](Cc2c[nH]c3ccccc23)NC(=O)[C@H](Cc2cccnc2)NC(=O)[C@H](NC(=O)[C@H](N)Cc2ccc(F)cc2)CSSC[C@@H](C(=O)N[C@@H](Cc2ccc3ccccc3c2)C(N)=O)NC1=O` (H-[dPhe(4-F)][dC][3Pal][dW]K[Tle]C[2Nal]-NH2; disulfide 2-7), the inhibition constant (Ki) was 0.888 µM in assay [1]; 0.555 µM in assay [2]; 0.26 µM in assay [3]; 0.132 µM in assay [4]; over 1 µM in assay [5].

Take `CC(C)[C@@H]1NC(=O)[C@H](CCCCN)NC(=O)[C@@H](Cc2c[nH]c3ccccc23)NC(=O)[C@H](Cc2cccnc2)NC(=O)[C@H](NC(=O)[C@H](N)Cc2ccc(F)cc2)CSSC[C@@H](C(=O)N[C@H](Cc2ccc(F)cc2)C(N)=O)NC1=O`: the Ki in assay [1] is over 1 µM; in assay [2] it was 0.838 µM; in assay [3], 0.694 µM; in assay [4], 0.106 µM; in assay [5] it was over 1 µM.

Consider `CCCC[C@@H]1NC(=O)[C@H](CCCCN)NC(=O)[C@@H](Cc2c[nH]c3ccccc23)NC(=O)[C@H](Cc2cccnc2)NC(=O)[C@H](NC(=O)[C@@H](N)Cc2ccc3ccccc3c2)CSSC[C@@H](C(=O)N[C@@H](Cc2ccc3ccccc3c2)C(N)=O)NC1=O` (H-[2Nal][dC][3Pal][dW]K[Nle]C[2Nal]-NH2; disulfide 2-7), for which the inhibition constant (Ki) in assay [1] is 0.672 µM; in assay [2], 0.126 µM; in assay [3], 0.814 µM; in assay [4], 0.076 µM; in assay [5], 0.845 µM.

Turning to `CC(C)(C)[C@@H]1NC(=O)[C@H](CCCCN)NC(=O)[C@@H](Cc2c[nH]c3ccccc23)NC(=O)[C@H](Cc2cccnc2)NC(=O)[C@H](NC(=O)[C@@H](N)Cc2ccc3ccccc3c2)CSSC[C@@H](C(=O)N[C@@H](Cc2ccc3ccccc3c2)C(N)=O)NC1=O` (H-[2Nal][dC][3Pal][dW]K[Tle]C[2Nal]-NH2; disulfide 2-7), the Ki is 0.145 µM in assay [1]; 0.371 µM in assay [2]; 0.631 µM in assay [3]; 0.035 µM in assay [4]; over 1 µM in assay [5].

With `CC[C@H](C)[C@@H]1NC(=O)[C@H](CCCCN)NC(=O)[C@@H](Cc2c[nH]c3ccccc23)NC(=O)[C@H](Cc2cccnc2)NC(=O)[C@H](NC(=O)[C@@H](N)Cc2ccc3ccccc3c2)CSSC[C@@H](C(=O)N[C@@H](Cc2ccc3ccccc3c2)C(N)=O)NC1=O` (H-[2Nal][dC][3Pal][dW]KIC[2Nal]-NH2; disulfide 2-7), the Ki in assay [1] is 1.04 µM; in assay [2], 0.152 µM; in assay [3], 0.847 µM; in assay [4] it was over 1 µM; in assay [5], 0.172 µM.

`CC(C)[C@@H]1NC(=O)[C@H](CCCCN)NC(=O)[C@@H](Cc2c[nH]c3ccccc23)NC(=O)[C@H](Cc2ccc(O)cc2)NC(=O)[C@H](NC(=O)[C@@H]2Cc3ccccc3CN2)CSSC[C@@H](C(=O)N2Cc3ccccc3C[C@H]2C(N)=O)NC1=O`: the inhibition constant Ki in assay [1] was over 1 µM; in assay [2], 0.802 µM; in assay [3], over 1 µM; in assay [4] it was 0.345 µM; in assay [5], 1.03 µM.

Take `CC(C)[C@@H]1NC(=O)[C@H](CCCCN)NC(=O)[C@@H](Cc2c[nH]c3ccccc23)NC(=O)[C@H](Cc2cccnc2)NC(=O)[C@H](NC(=O)[C@@H](N)Cc2ccc(F)cc2)CSSC[C@@H](C(=O)N[C@@H](Cc2ccc3ccccc3c2)C(N)=O)NC1=O`: the inhibitory constant (Ki) in assay [1] is over 1 µM; in assay [2] it was 0.271 µM; in assay [3] it was 0.287 µM; in assay [4], 0.035 µM; in assay [5] it was 0.484 µM.

For `CC(C)(C)[C@@H]1NC(=O)[C@H](CCCCN)NC(=O)[C@@H](Cc2c[nH]c3ccccc23)NC(=O)[C@H](Cc2cccnc2)NC(=O)[C@H](NC(=O)[C@H](N)Cc2ccc(Cl)cc2)CSSC[C@@H](C(=O)N[C@H](Cc2ccc(Cl)cc2)C(N)=O)NC1=O`, the Ki in assay [1] is 2.88 µM; in assay [2], 1.19 µM; in assay [3] it was 0.153 µM; in assay [4] it was 0.056 µM; in assay [5], over 1 µM.

As for `CC(C)[C@H]1NC(=O)[C@H](CCCCN)NC(=O)[C@@H](Cc2c[nH]c3ccccc23)NC(=O)[C@H](Cc2c[nH]cn2)NC(=O)C(NC(=O)[C@@H](N)Cc2cccc(F)c2)CSSCC(C(=O)N[C@@H](Cc2cccc(F)c2)C(N)=O)NC1=O` (stereo in doubt), the Ki is over 1 µM in assay [1]; 0.397 µM in assay [2]; 0.734 µM in assay [3]; 0.103 µM in assay [4]; 0.06 µM in assay [5].

For the compound `CC(C)[C@@H]1NC(=O)[C@H](CCCCN)NC(=O)[C@@H](Cc2c[nH]c3ccccc23)NC(=O)[C@H](Cc2cccnc2)NC(=O)[C@H](NC(=O)[C@@H](N)Cc2ccccc2F)CSSC[C@@H](C(=O)N[C@@H](Cc2ccccc2F)C(N)=O)NC1=O`, the Ki was over 1 µM in assay [1]; 0.385 µM in assay [2]; 1.58 µM in assay [3]; 0.241 µM in assay [4]; 0.186 µM in assay [5].

On to `CC(C)[C@@H]1NC(=O)[C@H](CCCCN)NC(=O)[C@@H](Cc2c[nH]c3ccccc23)NC(=O)[C@H](Cc2cccnc2)NC(=O)[C@H](NC(=O)[C@@H](N)Cc2ccc3ccccc3c2)CSSC[C@@H](C(=O)N[C@H](C(N)=O)C(c2ccccc2)c2ccccc2)NC1=O`, for which the inhibitory constant (Ki) in assay [1] is over 1 µM; in assay [2] it was 1.6 µM; in assay [3], 0.725 µM; in assay [4], 0.037 µM; in assay [5] it was over 1 µM.

`CC(C)[C@@H]1NC(=O)[C@H](CCCCN)NC(=O)[C@@H](Cc2c[nH]c3ccccc23)NC(=O)[C@H](Cc2csc3ccccc23)NC(=O)[C@H](NC(=O)[C@@H](N)Cc2ccc3ccccc3c2)CSSC[C@@H](C(=O)N[C@@H](Cc2ccc3ccccc3c2)C(N)=O)NC1=O` (H-[2Nal][dC][Bta][dW]KVC[2Nal]-NH2; disulfide 2-7): the Ki in assay [1] was over 1 µM; in assay [2], 0.709 µM; in assay [3], 1.4 µM; in assay [4], 0.418 µM; in assay [5] it was over 1 µM.

As for `CC(C)[C@@H]1NC(=O)[C@H](CCCCN)NC(=O)[C@@H](Cc2c[nH]c3ccccc23)NC(=O)[C@H](Cc2cccnc2)NC(=O)[C@H](NC(=O)[C@@H](N)Cc2ccc(I)cc2)CSSC[C@@H](C(=O)N[C@@H](Cc2ccc(I)cc2)C(N)=O)NC1=O`, the inhibition constant Ki in assay [1] stood at 0.436 µM; in assay [2], 0.018 µM; in assay [3], 0.048 µM; in assay [4] it was 0.032 µM; in assay [5], 0.575 µM.

`CC(C)(C)[C@@H]1NC(=O)[C@H](CCCCN)NC(=O)[C@@H](Cc2c[nH]c3ccccc23)NC(=O)[C@H](Cc2cccnc2)NC(=O)[C@H](NC(=O)[C@@H](N)Cc2ccc(Cl)cc2)CSSC[C@@H](C(=O)N[C@@H](Cc2ccc3ccccc3c2)C(N)=O)NC1=O` (H-[Phe(4-Cl)][dC][3Pal][dW]K[Tle]C[2Nal]-NH2; disulfide 2-7): the inhibitory constant (Ki) in assay [1] was 0.895 µM; in assay [2] it was 0.1 µM; in assay [3], 0.52 µM; in assay [4], 0.012 µM; in assay [5], over 1 µM.

`CC(C)[C@@H]1NC(=O)[C@H](CCCCN)NC(=O)[C@@H](Cc2c[nH]c3ccccc23)NC(=O)[C@H](Cc2cccnc2)NC(=O)[C@H](NC(=O)[C@@H](N)Cc2ccc(Br)cc2)CSSC[C@@H](C(=O)N[C@@H](Cc2ccc(Br)cc2)C(N)=O)NC1=O`: the inhibition constant Ki was 3.31 µM in assay [1]; 0.057 µM in assay [2]; 0.066 µM in assay [3]; 0.016 µM in assay [4]; 0.374 µM in assay [5].

Regarding `CC(C)[C@H]1NC(=O)[C@H](CCCCN)NC(=O)[C@@H](Cc2c[nH]c3ccccc23)NC(=O)[C@H](Cc2c[nH]cn2)NC(=O)C(NC(=O)[C@@H](N)Cc2ccccc2F)CSSCC(C(=O)N[C@@H](Cc2ccccc2F)C(N)=O)NC1=O` (stereo in doubt), the inhibition constant (Ki) in assay [1] is over 1 µM; in assay [2] it was 0.382 µM; in assay [3] it was 0.972 µM; in assay [4], 0.176 µM; in assay [5], 0.037 µM.

In the case of `CC(C)[C@@H]1NC(=O)[C@H](CCCCN)NC(=O)[C@@H](Cc2c[nH]c3ccccc23)NC(=O)[C@H](Cc2cccnc2)NC(=O)[C@H](NC(=O)[C@@H](N)Cc2cccc(F)c2)CSSC[C@@H](C(=O)N[C@@H](Cc2cccc(F)c2)C(N)=O)NC1=O`, the Ki in assay [1] was over 1 µM; in assay [2], 0.495 µM; in assay [3], 0.748 µM; in assay [4], 0.117 µM; in assay [5], 0.082 µM.
